Assay results published in PMC12508127 (Nature Communications, 2025).
≈ marks a conversion by molar mass, not a printed value. Like-named read-outs stand apart in the source and are kept apart here.

Assays:
ScSDH = ScSDH (Saccharomyces cerevisiae, UniProt P21801+P33421+P37298+Q00711); test: SDH activity assay; type: biochemical
porcine SDH = porcine SDH (Sus scrofa, UniProt A5GZW8+D0VWV4+Q007T0); test: SDH activity assay; type: biochemical; conditions: read-out: Ki, Porcine; inhibition constant against porcine SDH
porcine SDH, sequence (Q0QF01 43-664 partner): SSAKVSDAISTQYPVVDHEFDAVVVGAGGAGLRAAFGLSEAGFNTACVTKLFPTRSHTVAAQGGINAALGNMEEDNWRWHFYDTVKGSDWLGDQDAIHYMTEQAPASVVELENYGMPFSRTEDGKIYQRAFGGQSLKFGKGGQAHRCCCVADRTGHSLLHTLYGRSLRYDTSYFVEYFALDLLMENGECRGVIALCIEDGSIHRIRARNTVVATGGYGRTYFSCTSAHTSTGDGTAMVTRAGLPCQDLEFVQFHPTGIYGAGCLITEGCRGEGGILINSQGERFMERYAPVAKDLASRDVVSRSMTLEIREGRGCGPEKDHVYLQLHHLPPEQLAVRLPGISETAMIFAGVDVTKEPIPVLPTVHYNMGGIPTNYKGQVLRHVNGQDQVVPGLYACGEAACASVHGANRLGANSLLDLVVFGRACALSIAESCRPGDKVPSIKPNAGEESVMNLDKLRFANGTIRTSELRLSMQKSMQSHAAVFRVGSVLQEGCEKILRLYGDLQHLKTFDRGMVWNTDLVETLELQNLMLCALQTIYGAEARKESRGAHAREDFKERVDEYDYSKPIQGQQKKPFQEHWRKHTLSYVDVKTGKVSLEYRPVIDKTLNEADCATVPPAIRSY
porcine SDH, sequence (Q007T0 29-280): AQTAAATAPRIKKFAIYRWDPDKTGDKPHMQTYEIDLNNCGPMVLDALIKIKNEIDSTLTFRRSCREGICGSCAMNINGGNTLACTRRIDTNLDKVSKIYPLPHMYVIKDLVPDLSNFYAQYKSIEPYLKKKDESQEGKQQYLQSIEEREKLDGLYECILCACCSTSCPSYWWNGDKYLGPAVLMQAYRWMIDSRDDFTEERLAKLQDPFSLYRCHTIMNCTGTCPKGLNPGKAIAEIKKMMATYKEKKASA
porcine SDH, sequence (D0VWV4 30-169): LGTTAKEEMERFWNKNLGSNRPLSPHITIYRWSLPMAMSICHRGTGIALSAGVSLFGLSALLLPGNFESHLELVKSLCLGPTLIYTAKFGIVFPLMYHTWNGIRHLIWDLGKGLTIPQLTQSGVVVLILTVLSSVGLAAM
porcine SDH, sequence (A5GZW8 57-159 limits assumed): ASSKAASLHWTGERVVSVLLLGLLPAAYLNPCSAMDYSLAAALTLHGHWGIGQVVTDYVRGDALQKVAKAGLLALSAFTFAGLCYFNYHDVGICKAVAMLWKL

Sclerotinia sclerotiorum = type: cell-based; conditions: 1.56 mg/L
Fusarium graminearum = type: cell-based
[1] = tested on: Fusarium pseudograminearum; type: cell-based
Fusarium oxysporum = type: cell-based; conditions: 1.56 mg/L
Ustilaginoidea virens = type: cell-based; conditions: 1.56 mg/L
Alternaria alternata = type: cell-based; conditions: 1.56 mg/L
Alternaria solani = type: cell-based; conditions: 1.56 mg/L
Phytophthora infestans = type: cell-based
Phytophthora capsica = type: cell-based; conditions: 1.56 mg/L
Exserohilum turcicum = type: cell-based; conditions: 1.56 mg/L
[2] = tested on: wheat powdery mildew (WPM, Erysiphe graminis); type: in vivo; conditions: greenhouse
[3] = tested on: cucumber powdery mildew (CPM, Sphaerotheca fuliginea); conditions: in vivo
WPM (Erysiphe graminis) = type: in vivo; conditions: WPM field trial, 187.5 g a.i./ha
[4] = tested on: FHB (Fusarium graminearum); conditions: in vivo
[5] = tested on: deoxynivalenol (DON) content; type: in vivo, wheat; conditions: field; for DON content: wheat flour
[6] = Average thousand grain weight and yield increase, FHB field trial; type: in vivo, wheat; conditions: 150 g a.i./ha
In short: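 Field plots (20 m2) in Huai'an, wheat variety yannong 1212, with Fusarium graminearum head blight. Test compound as 10% emulsifiable concentrate at 112.5, 150 and 180 g a.i./ha, sprayed at early and peak anthesis. Commercial fungicides served as positive controls and water as negative control. Five-point sampling, 100 mature spikes per point, pooled, air-dried and threshed. 1000 random grains weighed, three replicates per treatment.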

[7] = tested on: zebrafish (Brachydanio rerio H-B.); test: Acute toxicity zebrafish, static test; type: in vivo
In short: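 Juvenile zebrafish (not sexually mature) held at 22–23 °C on a 16–8 h light-dark cycle. Static exposure followed the national fish acute toxicity guideline. Definitive test used 1.20, 1.00, 0.833, 0.694, 0.578 and 0.482 mg a.i./L, with dechlorinated tap water as blank control. One replicate of 10 fish per group.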

ScSDH, sequence (Q00711 29-640): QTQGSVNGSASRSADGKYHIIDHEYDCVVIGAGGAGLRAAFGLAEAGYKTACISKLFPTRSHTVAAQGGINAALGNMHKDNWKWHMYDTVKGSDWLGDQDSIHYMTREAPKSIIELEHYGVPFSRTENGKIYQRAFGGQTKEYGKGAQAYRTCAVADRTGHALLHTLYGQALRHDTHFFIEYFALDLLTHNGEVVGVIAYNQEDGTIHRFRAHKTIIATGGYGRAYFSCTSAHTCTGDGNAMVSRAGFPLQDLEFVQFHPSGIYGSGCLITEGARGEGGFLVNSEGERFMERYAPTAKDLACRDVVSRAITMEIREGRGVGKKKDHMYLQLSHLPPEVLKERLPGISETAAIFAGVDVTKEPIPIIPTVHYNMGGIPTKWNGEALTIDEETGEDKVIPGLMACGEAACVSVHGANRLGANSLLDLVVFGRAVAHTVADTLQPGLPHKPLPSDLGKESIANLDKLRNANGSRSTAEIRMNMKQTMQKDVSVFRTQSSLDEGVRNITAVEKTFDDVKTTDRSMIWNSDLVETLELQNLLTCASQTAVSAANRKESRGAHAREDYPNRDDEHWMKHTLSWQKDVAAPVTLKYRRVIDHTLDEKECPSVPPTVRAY
ScSDH, sequence (P21801 21-266): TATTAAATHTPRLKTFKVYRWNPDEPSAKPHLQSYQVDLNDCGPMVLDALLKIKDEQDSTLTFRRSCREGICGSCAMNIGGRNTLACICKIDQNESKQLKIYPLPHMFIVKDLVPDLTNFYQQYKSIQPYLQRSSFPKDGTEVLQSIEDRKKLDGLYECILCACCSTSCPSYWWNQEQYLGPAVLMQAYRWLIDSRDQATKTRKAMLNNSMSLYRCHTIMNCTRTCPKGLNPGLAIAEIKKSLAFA
ScSDH, sequence (P33421 51-198): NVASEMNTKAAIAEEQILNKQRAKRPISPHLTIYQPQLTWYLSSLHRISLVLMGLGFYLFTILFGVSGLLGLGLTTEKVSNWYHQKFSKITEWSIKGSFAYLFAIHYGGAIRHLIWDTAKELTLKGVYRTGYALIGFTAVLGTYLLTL
ScSDH, sequence (P37298 32-181): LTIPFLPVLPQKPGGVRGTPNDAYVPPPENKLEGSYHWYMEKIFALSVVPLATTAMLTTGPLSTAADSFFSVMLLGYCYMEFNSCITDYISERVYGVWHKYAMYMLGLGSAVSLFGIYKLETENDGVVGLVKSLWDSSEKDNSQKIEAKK

C=C(CN(C(=O)c1c(C(F)F)nn(C)c1F)C1CC1)c1ccc(Cl)cc1Cl [E8, enprocymid]
potency relative to PYD (IC50) (ScSDH; E8 IC50 vs PYD IC50, ScSDH): ~1.3 fold
IC50 (ScSDH; against ScSDH): 30 ± 3 nM
Species selectivity (ScSDH; ratio of Ki for porcine SDH and ScSDH): 14.78
Ki (ScSDH; read-out: Ki, Yeast, inhibition constant against ScSDH): 19 ± 1 nM
Ki (porcine SDH): 281 ± 14 nM
inhibition rate (%), Ss (Sclerotinia sclerotiorum): 74.67%
inhibition rate (%), Fg (Fusarium graminearum): 97.31%
inhibition rate (%), Fp [1]: 85.33%
inhibition rate (%), Fo (Fusarium oxysporum): 87.33%
inhibition rate (%), Uv (Ustilaginoidea virens): 100.00%
inhibition rate (%), Aa (Alternaria alternata): 95.67%
inhibition rate (%), As (Alternaria solani): 80.00%
inhibition rate (%), Pi (Phytophthora infestans): 81.97%
inhibition rate (%), Pc (Phytophthora capsica): 76.33%
inhibition rate (%), Et (Exserohilum turcicum): 100.00%
EC50 ([2]; WPM): 0.0462 µg/mL (≈ 0.11 µM)
activity against WPM relative to PYD [2]: over 20 fold
EC50 [3]: 0.5431 µg/mL (≈ 1.3 µM)
Control efficiency (%) (WPM (Erysiphe graminis)): 92.38%
Control efficiency (%) [4]: 88.81%
DON inhibition rate (%) ([5]; 150 g a.i./ha): 86.05%
DON inhibition rate (%) ([5]; 180 g a.i./ha): 89.40%
DON content ([5]; 150 g a.i./ha): 217.5 µg/kg
DON content ([5]; 180 g a.i./ha): 165.3 µg/kg
Yield increase rate (%) [6]: 10.18%
Toxicity level ([7]; by LC50 (96 h)): moderately toxic
LC50 (96 h) ([7]; static test, 96 h): 1.01 mg a.i./L

CC(C)(C)C(O)(CCc1ccc(Cl)cc1)Cn1cncn1 (centres unmarked) [tebuconazole]
Control efficiency (%) [4]: 84.45%

OCC1=C[C@H](N[C@H]2C[C@H](CO)[C@@H](O[C@@H]3O[C@H](CO)[C@@H](O)[C@H](O)[C@H]3O)[C@H](O)[C@H]2O)[C@H](O)[C@@H](O)[C@@H]1O [validamycin]
Control efficiency (%) [4]: 48.42%
